Experimental findings from ChEMBL document CHEMBL1133746 (J Med Chem, 2000) are described below.

*1 amine or outer side, *2 acyl side, *3 side chain or, on linkers, in order; H or OH if unused. Where a SMILES comes first, the peptide text is derived from it. [ ]: non-standard residue; d: D form. The star is where a group is joined. X2 = O=C(O)CN1C(=O)[C@H](N*)CSc2ccccc21; X1 = O=C([C@@H]1CC(O)CN1[*:1])[*:2]; Igl = N[C@H](C(=O)O)C1Cc2ccccc2C1; Hyp = O=C(O)[C@@H]1C[C@@H](O)CN1; 2Thi = N[C@@H](Cc1cccs1)C(=O)O

By Ki is commonly meant the equilibrium dissociation constant of an inhibitor or competing ligand from its target.

One experiment deals with T1, B2 bradykinin receptor (Homo sapiens, UniProt P30411).
T1 sequence (P30411 whole entry): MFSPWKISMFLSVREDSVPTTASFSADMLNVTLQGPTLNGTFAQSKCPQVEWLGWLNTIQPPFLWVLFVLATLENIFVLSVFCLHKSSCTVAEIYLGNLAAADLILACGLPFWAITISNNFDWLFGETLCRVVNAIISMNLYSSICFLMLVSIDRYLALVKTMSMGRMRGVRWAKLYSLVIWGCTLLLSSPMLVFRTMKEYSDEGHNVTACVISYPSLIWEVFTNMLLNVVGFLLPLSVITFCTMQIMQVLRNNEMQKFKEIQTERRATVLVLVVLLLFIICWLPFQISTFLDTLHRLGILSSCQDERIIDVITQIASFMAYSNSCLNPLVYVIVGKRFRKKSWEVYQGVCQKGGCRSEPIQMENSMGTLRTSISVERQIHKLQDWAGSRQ
Description: Ability to bind to human cloned B2 receptor in competition binding experiments with [3H]- bradykinin. The method in brief: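 Membranes were prepared from stably transfected CHO cells expressing the human B2 receptor. Cells were scraped into 20 mM TES pH 6.8 with 1 mM 1,10-phenanthroline, 140 µg/mL bacitracin and 0.1% BSA, and membranes were spun at 40000g for 15 min. Bound label was filtered on PEI-soaked GF/B filters, washed with ice-cold buffer and counted.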

The species named for experiment [1] is Homo sapiens. Description: Inhibition of contraction of human umbilical vein (HUV) induced by different concentrations of bradykinin was determined. The experiment is classed as functional. The following applies: for Kb: read-out: pA2 (converted). In a few lines:
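Human umbilical vein rings (3–4 mm) were mounted in Krebs organ baths at 37 °C with 95% O2/5% CO2. Captopril (10 µM), DL-thiorphan (1 µM), mepyramine (1 µM), atropine (1 µM), indomethacin (3 µM), NG-nitro-L-arginine (30 µM) and nifedipine (0.1 µM) were added. […] Means are of at least 3 experiments.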

For the next experiment, the target named is T2, B1 bradykinin receptor (Homo sapiens, UniProt P46663).
T2 sequence (P46663 whole entry): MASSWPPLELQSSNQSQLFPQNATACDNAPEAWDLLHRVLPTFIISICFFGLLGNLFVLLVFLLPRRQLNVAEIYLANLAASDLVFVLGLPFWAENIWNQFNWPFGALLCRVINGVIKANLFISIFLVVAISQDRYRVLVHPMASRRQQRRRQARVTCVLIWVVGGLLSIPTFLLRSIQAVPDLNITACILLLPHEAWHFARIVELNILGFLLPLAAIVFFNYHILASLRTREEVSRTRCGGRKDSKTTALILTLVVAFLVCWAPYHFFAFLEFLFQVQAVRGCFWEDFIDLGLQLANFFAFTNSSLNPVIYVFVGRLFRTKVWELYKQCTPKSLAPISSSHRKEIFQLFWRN
The experiment can be described thus: Ability to bind to human cloned B1 receptor in competition binding experiments with [3H][des-Arg10,Leu9]-Kallidin. In a few lines:
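Membranes from stably transfected human embryonic kidney 293 cells expressing the human B1 receptor were used. Cells were scraped into 25 mM TES pH 7.4 with 1 mM 1,10-phenanthroline, 140 µg/mL bacitracin and 0.1% BSA, and membranes were spun at 40000g for 15 min. Incubation was with 1 nM [3H][des-Arg10,Leu9]-kallidin for 60 min. Nonspecific binding was taken with 10 µM [des-Arg10,Leu9]-kallidin. Bound label was collected by filtration on PEI-soaked GF/B filters and counted by scintillation.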

Experiment [2] is filed under the species Homo sapiens. Description: Ability to inhibit contraction of human umbilical vein (HUV) induced by [des-Arg10]-Kallidin was determined. The experiment is classed as functional. The following applies: read-out: pA2 (converted). The method in brief:
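Human umbilical vein rings (3–4 mm) were kept overnight at 37 °C in Krebs with penicillin/streptomycin under 95% O2/5% CO2 to induce B1. They were then set in organ baths at 37 °C with captopril, thiorphan, mepyramine, atropine, indomethacin, NG-nitro-L-arginine and nifedipine added. [des-Arg10]-kallidin concentration-response curves were run 30 min later, with antagonist or vehicle added 15 min before. Means are of at least 3 experiments.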

Consider `NC(N)=NCCC[C@@H](N)C(=O)N[C@@H](CCCN=C(N)N)C(=O)N1CCC[C@H]1C(=O)N1CC(O)C[C@H]1C(=O)NCC(=O)N[C@H](C(=O)N[C@@H](CO)C(=O)N[C@@H]1CSc2ccccc2N(CC(=O)O)C1=O)C1Cc2ccccc2C1` (some centres undefined), for which the Ki on B2 bradykinin receptor amounted to 325 nM; on B1 bradykinin receptor, 5.6 nM. For the same molecule, the Kb in the experiment listed under Homo sapiens [1] was above 10000 nM.
At B2 bradykinin receptor, `CC(C)C[C@H](NC(=O)[C@@H]1CCCN1C(=O)[C@H](CO)NC(=O)[C@H](Cc1ccccc1)NC(=O)CNC(=O)[C@@H]1CCCN1C(=O)[C@@H]1CCCN1C(=O)[C@H](CCCN=C(N)N)NC(=O)[C@@H](N)CCCCN)C(=O)O` yielded an inhibition constant Ki above 1000 nM. Further, the Kb in the experiment filed under Homo sapiens [2] is 12.6 nM; in the experiment listed under Homo sapiens [1] it was above 10000 nM.
In the case of `NC(N)=NCCC[C@@H](N)C(=O)N[C@@H](CCCN=C(N)N)C(=O)N1CCC[C@H]1C(=O)N1C[C@H](O)C[C@H]1C(=O)NCC(=O)N[C@@H](Cc1cccs1)C(=O)N[C@@H](CO)C(=O)N1Cc2ccccc2C[C@@H]1C(=O)N1[C@H](C(=O)O)C[C@@H]2CCCC[C@@H]21`, the Kb in the experiment filed under Homo sapiens [2] was 31.6 nM; in the experiment listed under Homo sapiens [1] it was above 10000 nM. Further, at B1 bradykinin receptor, affinity was put at a Ki of 24 nM.
Turning to `NC(N)=NCCC[C@@H](N)C(=O)N[C@@H](CCCN=C(N)N)C(=O)N1CCC[C@H]1C(=O)N1C[C@H](O)C[C@H]1C(=O)NCC(=O)N[C@@H](Cc1cccs1)C(=O)N[C@@H](CO)C(=O)N1Cc2ccccc2C[C@@H]1C(=O)N1[C@H](C(=O)N[C@@H](CCCN=C(N)N)C(=O)O)C[C@@H]2CCCC[C@@H]21`, the Kb in the experiment filed under Homo sapiens [2] was above 10000 nM. Also, on B1 bradykinin receptor, the Ki was above 1000 nM.
`N=C(N)NCCC[C@@H](N)C(=O)N[C@@H](CCCNC(=N)N)C(=O)N1CCC[C@H]1C(=O)N1CC(O)C[C@H]1C(=O)NCC(=O)N[C@@H](Cc1cccs1)C(=O)N[C@@H](CO)C(=O)N[C@@H]1CSc2ccccc2N(CC(=O)O)C1=O` (some centres undefined): the results for the Ki at B2 bradykinin receptor and on B1 bradykinin receptor were 4.4 nM and 83 nM, respectively.
For `CC(C)C[C@H](NC(=O)[C@@H]1CCCN1C(=O)[C@H](CO)NC(=O)[C@H](Cc1ccccc1)NC(=O)CNC(=O)[C@@H]1CCCN1C(=O)[C@@H]1CCCN1C(=O)[C@@H](N)CCCN=C(N)N)C(=O)O`, the inhibitory constant (Ki) on B2 bradykinin receptor was above 1000 nM. Besides, the Kb in the experiment filed under Homo sapiens [2] was 398 nM; in the experiment filed under Homo sapiens [1], above 10000 nM.
As for `NCCCC[C@H](NC(=O)[C@@H](N)CCCCN)C(=O)N[C@@H](CCCN=C(N)N)C(=O)N1CCC[C@H]1C(=O)N1CC(O)C[C@H]1C(=O)NCC(=O)N[C@H](C(=O)N[C@@H](CO)C(=O)N[C@@H]1CSc2ccccc2N(CC(=O)O)C1=O)C1Cc2ccccc2C1` (some centres undefined) (H-KKRP[X1]G[Igl]S-X2), the Ki at B2 bradykinin receptor was found to be 62 nM; at B1 bradykinin receptor, 0.035 nM. Besides, the Kb was 3.16 nM in the experiment filed under Homo sapiens [2] and 3160 nM in the experiment filed under Homo sapiens [1].
Taken in the same sequence, the figures for `NCCCC[C@H](N)C(=O)N[C@@H](CCCN=C(N)N)C(=O)N1CCC[C@H]1C(=O)N1C[C@H](O)C[C@H]1C(=O)NCC(=O)N[C@H](C(=O)N[C@@H](CO)C(=O)N[C@@H]1CSc2ccccc2N(CC(=O)O)C1=O)C1Cc2ccccc2C1` (H-KRP[Hyp]G[Igl]S-X2) were 9.2 nM, 0.023 nM, 10 nM and above 10000 nM.
Take `NCCCC[C@H](N)C(=O)N[C@@H](CCCN=C(N)N)C(=O)N1CCC[C@H]1C(=O)N1CC(O)C[C@H]1C(=O)NCC(=O)N[C@@H](Cc1cccs1)C(=O)N[C@@H](CO)C(=O)N[C@@H]1CSc2ccccc2N(CC(=O)O)C1=O` (some centres undefined) (H-KRP[X1]G[2Thi]S-X2) [listing 1 of 2 here]: the Ki turned out to be 0.4 nM at B2 bradykinin receptor and 0.22 nM at B1 bradykinin receptor. In addition, in the experiment filed under Homo sapiens [2], the Kb is 39.8 nM.
As for `NCCCC[C@H](N)C(=O)N[C@@H](CCCN=C(N)N)C(=O)N1CCC[C@H]1C(=O)N1CC(O)C[C@H]1C(=O)NCC(=O)N[C@@H](Cc1cccs1)C(=O)N[C@@H](CO)C(=O)N[C@@H]1CSc2ccccc2N(CC(=O)O)C1=O` (some centres undefined) (H-KRP[X1]G[2Thi]S-X2) [listing 2 of 2 here], in the experiment listed under Homo sapiens [1], the pKp came to 4.8.
In the experiment listed under Homo sapiens [1], H-RPPGFSPFR-OH [BRADYKININ] yielded a pD2 of 7.9.
